Data on 1 compound can be found in ChEMBL document CHEMBL4680083, “Identification of Tricyclic Agonists of Sphingosine-1-phosphate Receptor 1 (S1P) Employing Ligand-Based Drug Design” (J Med Chem, 2016).

The nature of data set [1]: Plasma concentration in Lewis rat at 1 mg/kg, po measured at 4 hr. The format is ADME, organism-based. The settings on record: Lewis, plasma. In a few lines:
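Lewis rats received a single oral 1.0 mg/kg dose as solution or suspension in PEG300. Blood was drawn retro-orbitally under isoflurane at 4 h and 24 h, within the blood lymphocyte reduction study. n = 3−4 per group, group mean reported.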

Data set [2] in a line: Ratio of plasma concentration in Lewis rat at 1 mg/kg, po measured at 4 hrs to plasma concentration in Lewis rat at 1 mg/kg, po measured at 24 hrs. The format is ADME, organism-based. The conditions noted are these: in vivo.
For data set [3], the system named is Rattus norvegicus. The experiment in a line: Reduction in circulating lymphocytes count in Lewis rat blood assessed as effective dose administered orally measured at 4 to 24 hrs by hematology analyzer based analysis. The format is functional. The settings on record: po, time 4-24 hrs.
Data set [4] addresses Sphingosine 1-phosphate receptor 1 (Homo sapiens, UniProt P21453). The experiment in a line: Agonist activity at human S1P1 assessed as stimulation of cAMP accumulation. It is filed as functional.
The nature of data set [5]: Protein binding in human assessed as bound fraction. It is filed as ADME. The conditions noted are these: read-out: PB (converted).
Data set [6] is described as follows: Protein binding in mouse assessed as bound fraction. The format is ADME. The conditions noted are these: read-out: PB (converted).
Data set [7] can be described thus: Protein binding in dog assessed as bound fraction. The format is ADME, Canis lupus familiaris. The conditions noted are these: read-out: PB (converted).
A short description of data set [8]: Protein binding in monkey assessed as bound fraction. The conditions noted are these: rhesus monkey; read-out: PB (converted). It is filed as ADME, Macaca mulatta.
The target in data set [9] is T1, Nuclear receptor subfamily 1 group I member 2 (Homo sapiens, UniProt O75469).
T1 sequence (O75469 whole entry): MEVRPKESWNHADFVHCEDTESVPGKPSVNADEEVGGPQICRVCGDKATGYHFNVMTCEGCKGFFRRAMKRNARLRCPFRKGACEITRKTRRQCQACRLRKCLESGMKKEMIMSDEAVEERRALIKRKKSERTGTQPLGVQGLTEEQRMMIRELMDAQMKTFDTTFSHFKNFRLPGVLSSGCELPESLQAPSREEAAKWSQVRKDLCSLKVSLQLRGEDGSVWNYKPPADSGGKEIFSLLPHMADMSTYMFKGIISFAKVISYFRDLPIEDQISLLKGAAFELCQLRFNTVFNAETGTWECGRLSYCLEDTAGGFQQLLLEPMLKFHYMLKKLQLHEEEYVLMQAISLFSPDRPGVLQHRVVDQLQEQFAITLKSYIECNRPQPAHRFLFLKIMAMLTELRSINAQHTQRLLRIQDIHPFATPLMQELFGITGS
The experiment in a line: Transactivation of PXR (unknown origin). The format is ADME.

The target in a further data set is T2, Cytochrome P450 1A2 (Homo sapiens, UniProt P05177).
T2 sequence (P05177 whole entry): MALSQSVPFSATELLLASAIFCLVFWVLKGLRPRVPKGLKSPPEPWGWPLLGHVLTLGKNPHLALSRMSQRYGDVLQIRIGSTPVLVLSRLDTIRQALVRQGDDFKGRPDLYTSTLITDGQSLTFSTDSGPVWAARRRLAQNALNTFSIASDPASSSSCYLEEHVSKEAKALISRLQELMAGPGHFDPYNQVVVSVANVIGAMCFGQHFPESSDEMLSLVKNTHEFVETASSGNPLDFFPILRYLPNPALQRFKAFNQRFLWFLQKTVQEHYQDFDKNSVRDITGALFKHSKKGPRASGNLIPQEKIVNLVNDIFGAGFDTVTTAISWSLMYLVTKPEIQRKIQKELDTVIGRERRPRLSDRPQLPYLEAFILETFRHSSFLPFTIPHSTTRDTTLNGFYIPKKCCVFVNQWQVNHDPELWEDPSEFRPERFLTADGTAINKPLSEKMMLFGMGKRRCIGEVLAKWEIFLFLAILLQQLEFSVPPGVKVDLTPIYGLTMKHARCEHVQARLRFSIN
The experiment in a line: Inhibition of CYP1A2 (unknown origin). It is filed as ADME.

The next data set deals with Cytochrome P450 2D6 (Homo sapiens, UniProt P10635). The experiment in a line: Inhibition of CYP2D6 (unknown origin). It is filed as ADME.
Cytochrome P450 2D6, sequence (P10635 whole entry): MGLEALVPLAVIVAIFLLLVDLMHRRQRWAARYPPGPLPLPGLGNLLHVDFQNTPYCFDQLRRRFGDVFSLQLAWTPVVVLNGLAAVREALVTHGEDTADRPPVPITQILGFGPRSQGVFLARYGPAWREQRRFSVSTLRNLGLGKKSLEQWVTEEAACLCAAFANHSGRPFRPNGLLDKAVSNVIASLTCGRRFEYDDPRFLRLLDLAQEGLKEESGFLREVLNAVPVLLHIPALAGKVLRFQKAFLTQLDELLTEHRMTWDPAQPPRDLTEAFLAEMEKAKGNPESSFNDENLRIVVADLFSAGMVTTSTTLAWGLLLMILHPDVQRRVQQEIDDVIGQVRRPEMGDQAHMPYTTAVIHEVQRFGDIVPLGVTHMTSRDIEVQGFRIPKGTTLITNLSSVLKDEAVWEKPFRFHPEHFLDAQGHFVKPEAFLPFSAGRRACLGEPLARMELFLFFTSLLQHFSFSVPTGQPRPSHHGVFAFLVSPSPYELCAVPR
The next data set has as its target Cytochrome P450 3A4 (Homo sapiens, UniProt P08684). The experiment in a line: Inhibition of CYP3A4 (unknown origin) using 7-benzyloxy resorufin as substrate. It is filed as ADME.
A further data set concerns the target T3, Cytochrome P450 2C8 (Homo sapiens, UniProt P10632).
T3 sequence (P10632 whole entry): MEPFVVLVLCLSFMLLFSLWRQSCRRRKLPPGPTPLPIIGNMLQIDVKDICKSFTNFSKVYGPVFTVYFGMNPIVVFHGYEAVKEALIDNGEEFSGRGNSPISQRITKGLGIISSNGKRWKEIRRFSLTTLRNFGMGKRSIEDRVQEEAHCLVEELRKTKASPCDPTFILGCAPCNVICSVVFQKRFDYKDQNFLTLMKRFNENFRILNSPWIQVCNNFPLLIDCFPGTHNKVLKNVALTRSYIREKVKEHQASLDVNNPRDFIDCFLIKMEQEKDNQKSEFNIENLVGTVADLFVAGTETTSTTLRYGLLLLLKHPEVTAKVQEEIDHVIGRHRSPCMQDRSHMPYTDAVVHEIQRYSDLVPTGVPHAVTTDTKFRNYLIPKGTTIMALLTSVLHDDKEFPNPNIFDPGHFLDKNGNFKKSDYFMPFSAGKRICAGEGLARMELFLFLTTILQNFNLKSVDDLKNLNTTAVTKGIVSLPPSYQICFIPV
The experiment in a line: Inhibition of CYP2C8 (unknown origin). The format is ADME.

The nature of data set [10]: Permeability of compound at pH 7.7 by PAMPA. The format is ADME. The settings on record: read-out: permeability. A general note: PAMPA measures passive passage across an artificial lipid membrane.
A short description of data set [11]: Metabolic stability in human assessed as half-life. The format is ADME.
Data set [12] can be described thus: Metabolic stability in mouse assessed as half-life. It is filed as ADME.
Data set [13] is described as follows: Metabolic stability in monkey assessed as half-life. The format is ADME, Macaca mulatta. The settings on record: rhesus monkey.
Data set [14] in a line: Cmax in rat at 1 mg/kg, po or 1 mg/kg, iv. It is filed as ADME, organism-based. More on the design: dose 1 mg/kg. The settings on record: in vivo.
Data set [15] is described as follows: Tmax in cynomolgus monkey at 0.5 mg/kg, po or 0.5 mg/kg, iv. It is filed as ADME, organism-based, Macaca fascicularis. The settings on record: in vivo.
Data set [16] in a line: AUC in cynomolgus monkey at 0.5 mg/kg, po. It is filed as ADME, organism-based, Macaca fascicularis. More on the design: dose 0.5 mg/kg. The conditions noted are these: in vivo.
Data set [17] in a line: Half-life in cynomolgus monkey at 0.5 mg/kg, po or 0.5 mg/kg, iv. It is filed as ADME, organism-based, Macaca fascicularis. The settings on record: in vivo.
Data set [18] concerns Rattus norvegicus. The experiment in a line: Antiarthritic activity in Lewis rat model of Complete Freund's adjuvant-induced arthritis assessed as reduction in paw swelling at 0.1 mg/kg, po qd administered for 21 days after CFA injection and measured weekly three times upto day 21 by water displacement plethysmometry. The conditions noted are these: time 21 day. The format is functional. More on the design: scale not given: the % may be the effect or the level left. Summed up: (§1)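 Male Lewis rats, 200−225 g, n = 8 per group. Immunized at the tail base with 100 μL of 10 mg/mL ground Mycobacterium butyricum in incomplete Freund's adjuvant. Oral dosing once daily in PEG300 vehicle from the day of immunization for 21 days, at 0.03, 0.1 or 1.0 mg/kg. Dexamethasone 0.1 mg/kg PO QD as positive control. Paw volume by water displacement plethysmometry, day 7 to day 21.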

The subject of data set [19] is Rattus norvegicus. The experiment in a line: Antiarthritic activity in Lewis rat model of Complete Freund's adjuvant-induced arthritis assessed as effective dose causing reduction in paw swelling administered orally once daily for 21 days after CFA injection and measured weekly three times upto day 21 by water displacement plethysmometer. The conditions noted are these: po, 504 h, time 21 day. The format is functional. Summed up:
as §1

The test system of data set [20] is Rattus norvegicus. The experiment in a line: Antiarthritic activity in Lewis rat model of Complete Freund's adjuvant-induced arthritis assessed as reduction in paw swelling administered orally once daily for 21 days after CFA injection and measured weekly three times upto day 21 by water displacement plethysmometer. The conditions noted are these: 504 h. The format is functional, organism-based. Summed up:
as §1

Each structure is given as a SMILES string. pEC50, pIC50: −log10 of the molar value.

Cytochrome P450 3A4, sequence (P08684 whole entry): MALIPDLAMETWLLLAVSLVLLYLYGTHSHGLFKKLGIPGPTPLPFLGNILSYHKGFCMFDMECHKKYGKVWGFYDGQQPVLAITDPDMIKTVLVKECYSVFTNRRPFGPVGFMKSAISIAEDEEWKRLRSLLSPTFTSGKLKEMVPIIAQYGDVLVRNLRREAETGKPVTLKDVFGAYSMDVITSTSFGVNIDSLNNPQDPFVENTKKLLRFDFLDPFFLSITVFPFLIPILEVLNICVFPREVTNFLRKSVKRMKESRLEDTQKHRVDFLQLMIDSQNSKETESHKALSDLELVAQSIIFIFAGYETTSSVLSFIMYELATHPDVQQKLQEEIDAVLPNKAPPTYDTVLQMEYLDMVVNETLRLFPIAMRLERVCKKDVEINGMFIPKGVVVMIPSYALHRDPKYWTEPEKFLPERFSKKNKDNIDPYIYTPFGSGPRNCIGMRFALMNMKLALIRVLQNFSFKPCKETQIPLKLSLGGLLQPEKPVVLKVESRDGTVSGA
Sphingosine 1-phosphate receptor 1, sequence (P21453 whole entry): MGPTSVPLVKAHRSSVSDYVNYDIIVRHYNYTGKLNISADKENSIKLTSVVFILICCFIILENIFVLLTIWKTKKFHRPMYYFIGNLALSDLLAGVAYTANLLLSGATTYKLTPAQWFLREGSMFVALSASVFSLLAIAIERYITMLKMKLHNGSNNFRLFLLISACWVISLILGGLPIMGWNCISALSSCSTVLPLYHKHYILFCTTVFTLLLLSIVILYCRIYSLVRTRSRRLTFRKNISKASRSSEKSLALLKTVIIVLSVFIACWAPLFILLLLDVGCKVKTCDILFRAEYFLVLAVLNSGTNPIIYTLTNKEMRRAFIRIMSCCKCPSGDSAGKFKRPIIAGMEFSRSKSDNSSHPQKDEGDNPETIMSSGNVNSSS

As a reminder, the ED50 is the dose that gives a 50% effect, or the effect in half of the subjects. One may read the pEC50 as the negative decadic logarithm of the EC50, by convention in mol/L. The pIC50 is the negative decadic logarithm of the IC50, by convention in mol/L. What is called half-life is the time in which the quantity being followed falls by half. A word on the Cmax: it is the peak of the concentration-time curve. For orientation: Tmax means the time at which the peak concentration occurs. What is called AUC is the area under the concentration-time curve, a measure of exposure. Turning to `O=C(O)C1CN(Cc2ccc3c(c2)CCc2c-3noc2-c2onc(-c3ccccc3)c2C(F)(F)F)C1`, in [1], the concentration at 4 h was 55 nM. For the same compound, in [2], the Ratio was determined as 4. In addition, the ED50 in the data set on Rattus norvegicus [3] came to 0.05 mg/kg; in the data set with Rattus norvegicus [19], 0.09 mg/kg. In addition, the negative logarithm of the EC50 (pEC50) was 10.49 in data set [4], less than 4.30 in data set [9] and 7.62 with Rattus norvegicus [20]. Further, the fraction unbound is 0.004 in [5], 0.007 in [6], 0.005 in data set [7] and 0.005 in [8]. Also, the pIC50 is less than 4.40 on Cytochrome P450 1A2, less than 4.40 at Cytochrome P450 2D6, less than 4.40 against Cytochrome P450 3A4 and 4.85 against Cytochrome P450 2C8. Further, the Papp in data set [10] turned out to be 28 ×10⁻⁶ cm/s. The half-life in [11] is greater than 2 h; in data set [12], greater than 2 h; in data set [13], greater than 2 h; in data set [17] it was 18 h. The highest concentration (Cmax) in data set [14] stood at 140 nM. The time to peak (Tmax) in data set [15] came out at 4 h. Also, the exposure (AUC) in data set [16] stood at 3.4 µM·h. Besides, the Activity with Rattus norvegicus [18] is greater than 50%.
